How the values were obtained:
rodents = test: Fertility and fetal development in rodents; assay type: in vivo
PDE7B = PDE7B (Homo sapiens, UniProt Q9NP56); test: PDE enzyme inhibition, radiometric assay; assay type: biochemical
Outline: (§1)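 Recombinant human PDE enzymes (33 in the panel) were incubated in vitro with increasing concentrations of the test compound. Enzyme activity was measured radiometrically and IC50 values derived.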

PDE4D3 = PDE4D3 (Homo sapiens, UniProt Q08499); test: PDE enzyme inhibition, radiometric assay; assay type: biochemical
Outline: as §1

[1] = test system: erythroid cells from CD34+ progenitors of SCD patients; test: HbF induction in SCD patient-derived erythroblasts; assay type: cell-based, human; settings: 10 μM IMR-687, five days, n=9, P<0.01
Outline: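 CD34⁺ progenitors came from the blood or bone marrow of nine SCD donors. Cells grew seven days with 15% BIT 9500, 2 mM L-glutamine, IL-3 (10 ng/mL), IL-6 and SCF (100 ng/mL). CD36⁺ cells were then isolated and grown five days with SCF, IL-3 and EPO (2 UI/mL) plus DMSO, 30 μM hydroxyurea or 10 μM test compound. HbF⁺ cells (%) and HbF MFI were read by PE-anti-HbF FACS, gated LiveDead⁻/GPA⁺/Band3⁺.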

PDE6AB = PDE6AB (Homo sapiens, UniProt P16499+P35913); test: PDE enzyme inhibition, radiometric assay; assay type: biochemical
Outline: as §1

PDE4C2 = PDE4C2 (Homo sapiens, UniProt Q08493); test: PDE enzyme inhibition, radiometric assay; assay type: biochemical
Outline: as §1

PDE4B2 = PDE4B2 (Homo sapiens, UniProt Q07343); test: PDE enzyme inhibition, radiometric assay; assay type: biochemical
Outline: as §1

PDE8B = PDE8B (Homo sapiens, UniProt O95263); test: PDE enzyme inhibition, radiometric assay; assay type: biochemical
Outline: as §1

PDE4D3, sequence (Q08499 1-673 isoform Q08499-2): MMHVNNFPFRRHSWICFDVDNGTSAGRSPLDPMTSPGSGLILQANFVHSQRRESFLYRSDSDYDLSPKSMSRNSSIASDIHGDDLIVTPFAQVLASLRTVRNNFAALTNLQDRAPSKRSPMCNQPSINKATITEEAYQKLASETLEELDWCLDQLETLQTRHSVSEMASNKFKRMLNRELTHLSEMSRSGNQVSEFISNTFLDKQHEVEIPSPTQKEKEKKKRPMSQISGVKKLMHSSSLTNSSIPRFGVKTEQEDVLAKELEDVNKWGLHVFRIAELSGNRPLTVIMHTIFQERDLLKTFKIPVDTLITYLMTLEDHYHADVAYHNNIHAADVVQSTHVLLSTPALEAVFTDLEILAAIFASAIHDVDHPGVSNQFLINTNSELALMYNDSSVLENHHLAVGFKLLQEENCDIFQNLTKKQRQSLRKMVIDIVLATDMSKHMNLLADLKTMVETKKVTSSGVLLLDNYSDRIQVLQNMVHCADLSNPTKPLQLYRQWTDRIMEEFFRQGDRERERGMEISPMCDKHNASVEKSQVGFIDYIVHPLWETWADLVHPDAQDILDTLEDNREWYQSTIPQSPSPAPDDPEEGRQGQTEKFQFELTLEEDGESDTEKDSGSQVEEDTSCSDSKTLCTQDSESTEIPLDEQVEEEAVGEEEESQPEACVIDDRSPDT
PDE4B2, sequence (Q07343 1-564 isoform Q07343-2): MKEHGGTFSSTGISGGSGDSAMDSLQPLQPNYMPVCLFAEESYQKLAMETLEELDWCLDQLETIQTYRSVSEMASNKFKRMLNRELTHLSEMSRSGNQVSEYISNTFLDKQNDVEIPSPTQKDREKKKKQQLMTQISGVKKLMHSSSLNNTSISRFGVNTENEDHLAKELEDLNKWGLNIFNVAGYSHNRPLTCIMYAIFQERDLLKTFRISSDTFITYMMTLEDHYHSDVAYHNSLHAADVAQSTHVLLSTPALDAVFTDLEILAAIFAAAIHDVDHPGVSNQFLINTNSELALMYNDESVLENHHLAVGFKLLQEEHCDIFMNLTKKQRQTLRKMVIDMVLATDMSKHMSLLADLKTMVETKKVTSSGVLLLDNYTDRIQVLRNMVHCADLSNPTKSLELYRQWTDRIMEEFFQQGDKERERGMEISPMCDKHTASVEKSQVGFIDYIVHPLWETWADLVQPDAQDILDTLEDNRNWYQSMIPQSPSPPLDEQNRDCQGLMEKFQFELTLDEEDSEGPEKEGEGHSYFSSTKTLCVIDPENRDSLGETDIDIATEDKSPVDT
PDE4C2, sequence (Q08493 107-712): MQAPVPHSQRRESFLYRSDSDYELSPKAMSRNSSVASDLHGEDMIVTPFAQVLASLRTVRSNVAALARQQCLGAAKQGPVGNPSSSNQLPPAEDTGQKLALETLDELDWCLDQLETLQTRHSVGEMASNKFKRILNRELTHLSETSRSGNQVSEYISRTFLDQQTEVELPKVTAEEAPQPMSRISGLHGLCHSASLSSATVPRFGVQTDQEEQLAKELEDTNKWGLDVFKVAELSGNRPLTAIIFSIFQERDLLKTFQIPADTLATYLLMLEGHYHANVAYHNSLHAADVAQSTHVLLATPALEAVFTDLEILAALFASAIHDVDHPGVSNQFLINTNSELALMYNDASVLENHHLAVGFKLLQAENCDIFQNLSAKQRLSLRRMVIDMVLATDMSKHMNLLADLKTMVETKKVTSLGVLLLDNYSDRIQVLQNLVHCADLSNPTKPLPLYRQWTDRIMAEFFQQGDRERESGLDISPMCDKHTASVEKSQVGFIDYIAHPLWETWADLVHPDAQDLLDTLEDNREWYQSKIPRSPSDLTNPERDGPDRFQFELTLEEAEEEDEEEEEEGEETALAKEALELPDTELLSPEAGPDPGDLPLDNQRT
PDE8B, sequence (O95263 whole entry): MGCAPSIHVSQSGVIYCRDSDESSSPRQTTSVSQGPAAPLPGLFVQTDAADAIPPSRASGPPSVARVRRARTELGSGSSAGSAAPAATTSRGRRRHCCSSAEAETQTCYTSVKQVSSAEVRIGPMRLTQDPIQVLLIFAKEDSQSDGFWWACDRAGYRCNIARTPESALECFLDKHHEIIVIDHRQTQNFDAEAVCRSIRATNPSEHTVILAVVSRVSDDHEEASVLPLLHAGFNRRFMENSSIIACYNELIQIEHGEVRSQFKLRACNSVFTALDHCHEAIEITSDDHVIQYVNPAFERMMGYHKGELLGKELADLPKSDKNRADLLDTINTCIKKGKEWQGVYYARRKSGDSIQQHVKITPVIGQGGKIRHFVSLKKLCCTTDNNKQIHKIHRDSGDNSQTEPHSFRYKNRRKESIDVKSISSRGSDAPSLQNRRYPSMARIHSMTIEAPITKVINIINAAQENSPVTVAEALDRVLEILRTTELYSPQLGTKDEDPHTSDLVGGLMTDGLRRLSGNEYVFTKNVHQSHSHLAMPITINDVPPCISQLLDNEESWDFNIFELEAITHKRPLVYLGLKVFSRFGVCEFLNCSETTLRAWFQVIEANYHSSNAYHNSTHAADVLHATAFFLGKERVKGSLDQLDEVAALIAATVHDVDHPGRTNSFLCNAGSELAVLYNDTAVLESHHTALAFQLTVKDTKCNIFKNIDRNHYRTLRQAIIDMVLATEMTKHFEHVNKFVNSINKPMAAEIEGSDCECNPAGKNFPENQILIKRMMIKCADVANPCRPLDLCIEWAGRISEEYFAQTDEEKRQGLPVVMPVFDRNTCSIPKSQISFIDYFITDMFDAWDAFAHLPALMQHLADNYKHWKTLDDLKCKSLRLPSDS
PDE7B, sequence (Q9NP56 whole entry): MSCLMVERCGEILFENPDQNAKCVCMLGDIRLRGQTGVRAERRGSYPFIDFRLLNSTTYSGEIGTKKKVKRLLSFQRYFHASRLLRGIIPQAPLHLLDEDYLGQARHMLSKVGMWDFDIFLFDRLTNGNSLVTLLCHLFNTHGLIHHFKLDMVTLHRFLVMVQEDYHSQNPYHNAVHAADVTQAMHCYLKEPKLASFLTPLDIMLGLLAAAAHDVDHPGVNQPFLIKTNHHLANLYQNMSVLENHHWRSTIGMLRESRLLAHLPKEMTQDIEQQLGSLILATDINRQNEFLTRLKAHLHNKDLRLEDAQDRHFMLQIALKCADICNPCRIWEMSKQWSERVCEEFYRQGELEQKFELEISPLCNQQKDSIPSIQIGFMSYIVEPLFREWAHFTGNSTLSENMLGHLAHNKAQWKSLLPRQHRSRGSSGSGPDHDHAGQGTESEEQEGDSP
PDE6AB, sequence (P16499 whole entry): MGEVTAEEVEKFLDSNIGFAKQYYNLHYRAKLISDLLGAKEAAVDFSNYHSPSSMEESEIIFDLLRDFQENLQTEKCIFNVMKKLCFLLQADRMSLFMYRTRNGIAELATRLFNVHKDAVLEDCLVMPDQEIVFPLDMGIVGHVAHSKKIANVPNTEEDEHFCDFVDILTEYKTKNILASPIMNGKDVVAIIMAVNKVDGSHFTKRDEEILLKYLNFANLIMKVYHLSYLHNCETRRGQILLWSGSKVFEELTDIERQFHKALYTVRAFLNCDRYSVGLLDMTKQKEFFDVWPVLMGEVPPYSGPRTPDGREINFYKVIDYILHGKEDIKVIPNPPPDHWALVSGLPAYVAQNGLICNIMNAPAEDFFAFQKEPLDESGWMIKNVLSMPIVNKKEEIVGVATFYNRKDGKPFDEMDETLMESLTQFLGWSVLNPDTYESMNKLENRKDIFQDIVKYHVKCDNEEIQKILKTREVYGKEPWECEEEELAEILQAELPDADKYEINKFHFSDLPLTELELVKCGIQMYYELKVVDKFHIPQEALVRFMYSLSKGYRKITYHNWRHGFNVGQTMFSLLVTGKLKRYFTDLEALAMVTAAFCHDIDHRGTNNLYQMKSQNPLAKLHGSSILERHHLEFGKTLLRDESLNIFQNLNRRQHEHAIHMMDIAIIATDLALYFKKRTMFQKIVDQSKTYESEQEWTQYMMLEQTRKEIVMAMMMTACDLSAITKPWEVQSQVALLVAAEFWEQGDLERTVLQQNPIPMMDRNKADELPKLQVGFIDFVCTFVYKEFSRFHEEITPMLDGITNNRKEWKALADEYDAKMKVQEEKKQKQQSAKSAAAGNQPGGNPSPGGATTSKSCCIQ
PDE6AB, sequence (P35913 whole entry): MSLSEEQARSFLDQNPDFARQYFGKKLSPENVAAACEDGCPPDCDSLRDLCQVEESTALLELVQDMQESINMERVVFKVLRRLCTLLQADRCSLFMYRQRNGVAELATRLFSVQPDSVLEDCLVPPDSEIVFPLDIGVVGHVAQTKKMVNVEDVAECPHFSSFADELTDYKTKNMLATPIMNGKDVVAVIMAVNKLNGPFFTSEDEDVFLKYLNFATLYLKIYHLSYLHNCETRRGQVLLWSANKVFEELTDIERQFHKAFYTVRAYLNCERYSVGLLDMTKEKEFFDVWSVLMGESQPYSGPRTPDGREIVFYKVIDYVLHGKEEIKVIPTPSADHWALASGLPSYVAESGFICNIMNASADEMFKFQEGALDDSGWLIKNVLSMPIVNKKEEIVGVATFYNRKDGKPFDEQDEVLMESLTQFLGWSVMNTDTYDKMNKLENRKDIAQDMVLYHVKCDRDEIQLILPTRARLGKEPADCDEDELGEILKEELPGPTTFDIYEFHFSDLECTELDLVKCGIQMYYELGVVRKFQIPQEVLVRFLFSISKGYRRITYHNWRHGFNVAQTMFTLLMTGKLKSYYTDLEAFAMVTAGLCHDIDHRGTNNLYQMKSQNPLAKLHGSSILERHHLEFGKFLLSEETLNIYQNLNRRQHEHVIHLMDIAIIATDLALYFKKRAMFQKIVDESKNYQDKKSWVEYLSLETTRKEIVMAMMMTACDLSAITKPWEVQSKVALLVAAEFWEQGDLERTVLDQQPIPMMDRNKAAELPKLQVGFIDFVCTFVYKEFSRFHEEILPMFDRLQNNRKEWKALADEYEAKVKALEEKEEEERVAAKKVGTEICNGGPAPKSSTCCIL

How did the “impact on fertility or fetal development” value (rodents) turn out when C[C@@H]1CN(Cc2ncccn2)C[C@H]1c1cn2c(C3CCOCC3)ncc2c(=O)[nH]1 [IMR-687] was run?
The value was “did not impact fertility or fetal development”.

And the IC50 (PDE7B)?
Its IC50 is over 100 µM.

What about the IC50 (PDE4D3) of the same molecule?
The IC50 was over 100 µM.

And the “percentage of F-cells (HbF positive)” value ([1]; DMSO control 13.3%)?
The value was 21.9%.

And the “intensity of HbF staining (MFI)” value ([1]; control 6073±1217)?
The value was 7813±1374.

And the IC50 (PDE6AB)?
Its IC50 is over 100 µM.

What about the IC50 (PDE4C2) of the same molecule?
The IC50 was over 100 µM.

And the IC50 (PDE4B2)?
The IC50 was over 100 µM.

What about the IC50 (PDE8B) of the same molecule?
Its IC50 is over 100 µM.

From publication PMC7049346 (Haematologica, 2019)
